Measured values from ChEMBL document CHEMBL1122016, “Aminotetralins as narcotic antagonists. 2. Synthesis and opiate-related activity of 1-phenyl-3-aminotetralins” (1982).
Active and inactive are the calls of the source. The rule behind the calls is not given here.

Key:
Mus musculus [1] = experiment: The Narcotic-antagonistic activity the ability to reverse an ED50 dose of morphine when tested in mice by the tail-flick procedure at the dose of 30 mg/kg (s.c.); type: functional; settings: sc
Procedure, shortened: (§1)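 Mouse tail-flick antagonism assay: test agents given subcutaneously as hydrochloride salts of racemic mixtures, each at 30, 10, 3 and 1 mg/kg, against a subcutaneous ED50 dose of morphine. The read-out is percent inhibition, meaning reversal, of the morphine tail-flick response. Testing was performed by an outside laboratory (NIDA).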

Mus musculus [2] = experiment: The Narcotic-antagonistic activity the ability to reverse an ED50 dose of morphine when tested in mice by the tail-flick procedure at the dose of 1 mg/kg (s.c.); type: functional; settings: sc; procedure, shortened: as §1
Mus musculus [3] = organism: Mus musculus; experiment: activity in the mouse hotplate procedure; type: functional
Mus musculus [4] = experiment: The Narcotic-antagonistic activity the ability to reverse an ED50 dose of morphine when tested in mice by the tail-flick procedure at the dose of 10 mg/kg (s.c.); type: functional; settings: sc; procedure, shortened: as §1
Mus musculus [5] = experiment: The Narcotic-antagonistic activity the ability to reverse an ED50 dose of morphine when tested in mice by the tail-flick procedure at the dose of 3 mg/kg (s.c.); type: functional; settings: sc; procedure, shortened: as §1
Monkey = experiment: Compound was tested for signs of opiate abstinence at 5 mg/kg dose in monkeys; No effect; type: functional, organism-based; parameters: dose 5 mg/kg; settings: Cercopithecidae
Mus musculus [6] = experiment: The ability to reverse an ED50 dose of morphine when tested in mice by the tail-flick procedure at the dose of 3 mg/kg (s.c.) value expressed as narcotic-antagonistic activity; type: functional; procedure, shortened: as §1
Mus musculus [7] = experiment: The ability to reverse an ED50 dose of morphine when tested in mice by the tail-flick procedure at the dose of 1 mg/kg (s.c.) value expressed as narcotic-antagonistic activity; type: functional; procedure, shortened: as §1
Mus musculus [8] = experiment: The ability to reverse an ED50 dose of morphine when tested in mice by the tail-flick procedure at the dose of 10 mg/kg (s.c.) value expressed as narcotic-antagonistic activity; type: functional; procedure, shortened: as §1
Mus musculus [9] = experiment: The ability to reverse an ED50 dose of morphine when tested in mice by the tail-flick procedure at the dose of 30 mg/kg (s.c.) value expressed as narcotic-antagonistic activity; type: functional; procedure, shortened: as §1

| Structure (SMILES) | inhibition in vivo at 1 mg/kg (Mus musculus [2]) | ED50 (Mus musculus [3]) | inhibition in vivo at 3 mg/kg (Mus musculus [5]) | also measured |
| --- | --- | --- | --- | --- |
| CN(CC1CC1)[C@@H]1Cc2ccccc2[C@@H](c2ccccc2)C1 | 60% | 9.1 mg/kg | 100% | inhibition in vivo at 30 mg/kg (Mus musculus [1]): 0%; inhibition in vivo at 10 mg/kg (Mus musculus [4]): 54%; Activity (Monkey): inactive |
| CN1CC[C@]23c4c5ccc(O)c4O[C@H]2[C@@H](O)C=C[C@H]3[C@H]1C5.CN1CC[C@]23c4c5ccc(O)c4O[C@H]2[C@@H](O)C=C[C@H]3[C@H]1C5.O=S(=O)(O)O | – | 1.2 mg/kg | – | – |
| C=CCN1CC[C@]23c4c5ccc(O)c4O[C@H]2C(=O)CC[C@@]3(O)[C@H]1C5.Cl [NALOXONE HYDROCHLORIDE] | – | – | – | AD50 (Mus musculus [6]): 0.031 mg/kg; AD50 (Mus musculus [7]): 0.031 mg/kg; AD50 (Mus musculus [8]): 0.031 mg/kg; AD50 (Mus musculus [9]): 0.031 mg/kg |
| CN(CC1CC1)[C@@H]1Cc2ccccc2[C@H](c2ccccc2)C1 | 75% | 6.3 mg/kg | 100% | – |
| COc1ccc2c3c1O[C@H]1[C@@H](O)C=C[C@H]4[C@@H](C2)N(C)CC[C@@]341.O=S(=O)(O)O | – | 7.5 mg/kg | – | – |
| CN(CC1CC1)C1C=C(c2ccccc2)c2ccccc2C1 (stereo unspecified) | – | > 50 mg/kg | – | – |
